Laboratory results taken from ChEMBL document CHEMBL4513216, “Probing the Open Global Health Chemical Diversity Library for Multistage-Active Starting Points for Next-Generation Antimalarials” (ACS Infect Dis, 2020).

Experiment: Toxicity liver stage against HepG2, at 10uM
Assay type: cell-based
Set-up: test concentration 10 uM, cell line HepG2-A16-CD81EGFP
Conditions: human, HepG2-A16-CD81EGFP cells; read-out: INHIBITION
Procedure, shortened: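 Uninfected HepG2-A16-CD81EGFP cells, 3 × 10^3 per well, 1536-well, plated on prespotted compound at 10 μM final, parasite-free screening media added to match infected plates; puromycin 10 μM positive, DMSO 0.5% negative; run in parallel with 48 h PbLuc assay at 37 °C, 5% CO2; viability by CellTiter-Glo luminescence, normalized to controls.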

Row | Compound | cytotoxicity at 10 µM [%]
1 | CC(Cn1cccn1)NC(=O)N1CCN(Cc2ccco2)CC1 (centres undefined) | -20.6
2 | O=C(Cc1ccccc1F)NCC1CCN(CCc2ccccc2)C1 (centres undefined) | -43.5
3 | CC(C)n1cnnc1CNC(=O)c1cnc2ccccc2n1 | 7.01
4 | CCCc1noc(CS(=O)(=O)CC(=O)NC(C)CCC)n1 (centres undefined) | 3.22
5 | Cc1cc(C)n(CC2CN(CC(=O)NCc3ccccn3)CCO2)n1 (centres undefined) | -5.07
6 | COc1ccc(CN2CCC(c3nnc(-c4scnc4C)o3)CC2)cc1 | -5.03
7 | CCc1n[nH]c(C(=O)N2CCCC3(CN(C)C(=O)O3)C2)c1C (centres undefined) | -44.7
8 | CCSCCn1cc(-c2nccs2)nn1 | 0.935
9 | Cc1nn(C)c(C)c1C1CCCN1Cc1cccc(OCC(N)=O)c1 (centres undefined) | -0.192
10 | O=C(CN1CCOC(Cn2cccn2)C1)NCCc1cccs1 (centres undefined) | -11.3
11 | CCC(C)(C)C1CCCN1C(=O)c1coc(S(=O)(=O)NC)c1 (centres undefined) | -13.5
12 | CCc1ccccc1OCC(=O)N1CCOCC1c1ncon1 (centres undefined) | -8.93
13 | Clc1ccccc1CN1CCCC(c2nnc(-c3cnccn3)o2)C1 (centres undefined) | -10.3
14 | CCCc1cc(NCc2noc(COC)n2)n2nccc2n1 | 6.48
15 | Cc1noc(C)c1CC(=O)N1CCC(c2ccn3nccc3n2)CC1 | -0.317
16 | O=C(CCn1ccnn1)N1CCCC(n2cncn2)C1 (centres undefined) | -1.26
17 | Cc1nc(CN(C)Cc2cnc(N3CCOCC3)s2)no1 | 1.87
18 | COCCCC(=O)Nc1cc(Cl)c(Cl)cn1 | 87
19 | OC1(CN2CCCC2)CCCN(c2ncnc3[nH]cnc23)C1 (centres undefined) | 11.3
20 | CCc1ccc(S(=O)(=O)Nc2ccncc2)s1 | 0.453
21 | CC(Oc1ccc(F)c(F)c1)C(=O)N(CC(N)=O)C1CCCC1 (centres undefined) | -0.146
22 | Cc1ccc(N2CCOC(C)(C(=O)N(C)C)C2)nn1 (centres undefined) | -4.43
23 | COC1CCCN(C(=O)c2sc(CC(C)C)nc2C)C1 (centres undefined) | 10.9

Row | Compound | cytotoxicity at 10 µM [%]
24 | Cc1cn2c(n1)CCC(NC(=O)c1cc[nH]n1)C2 (centres undefined) | -8.06
25 | Cc1nccc(C2CN(C(=O)c3cncnc3)C2)n1 | -2.46
26 | Cn1ccc(C(=O)N2CCCC2c2cc(CCO)[nH]n2)n1 (centres undefined) | 3.31
27 | CC(=O)N1Cc2nccn2CC(CNC(=O)c2cccnc2)C1 (centres undefined) | -146
28 | COc1ccc(OCc2cc(C(=O)N3C[C@@H](C)O[C@@H](C)C3)n[nH]2)c(Cl)c1 | -4.28
29 | CC(C)c1cc(NCC2(CO)CCCC2)ncn1 | 11.9
30 | Cc1nc(N)cc(C2(C)CCCNC2)n1 (centres undefined) | 1.36
31 | CN1CCN(S(C)(=O)=O)c2ccc(F)cc21 | -4.12
32 | Cc1cccc(O[C@H]2COCCN(C3CCC3)C2)n1 | -4.81
33 | Cc1ccc(F)cc1-n1c(CCCN2CCOCC2)n[nH]c1=O | 7.32
34 | COc1cc2nc(NCc3scnc3C)nc(N)c2cc1OC | 6.34
35 | CCn1ncnc1C1CC(=O)NCc2nc(N)sc21 (centres undefined) | -4.78
36 | CCCn1c(N2CCCC2)nc2c(C)nn(C)c2c1=O | 2.33
37 | Cc1ccsc1CNC(=O)NC1CCCc2c1cnn2CCO (centres undefined) | 3.33
38 | COc1cc(N(C)CCCn2nc(C)cc2C)ncn1 | 1.6
39 | COc1cccc(Cc2nnc(SCCS(C)(=O)=O)o2)c1 | 2.72
40 | COc1ccc2c(c1)NC(C1CCN(C(=O)C(C)C)CC1)NS2(=O)=O (centres undefined) | -4.66
41 | CN1CC2(CCN(Cc3cccnc3)CC2)c2cccc(F)c21 | 10.7
42 | OCC(CO)Nc1ccc2c(Cl)ccc(Cl)c2n1 | -3.04
43 | COCCN1CCN(c2nc(O)cc(Cc3ccccc3F)n2)CC1 | -4.52
44 | COCCNC(=O)Nc1ccc(-n2cncn2)c(F)c1 | -0.0868
45 | Cc1ccc(CN2CCN(C(=O)c3ccc(CO)cc3)C(C)C2=O)cc1 (centres undefined) | 6.42
46 | CC(=O)N(Cc1ccoc1)C1CCCCC1 | -2.86

Row | Compound | cytotoxicity at 10 µM [%]
47 | Cc1cc(CN2CCN(C(=O)NCCCc3cn[nH]c3C)CC2)on1 | -13.2
48 | COC(=O)C1CCN(c2cncc(-n3nc(C)cc3C)n2)CC1 | -9.44
49 | O=C(c1cc(F)ccc1F)C1CCN(C(=O)c2ccco2)CC1 | 3.15
50 | CC(C)[C@H](NC(=O)NC1CCS(=O)(=O)C1)C(=O)NCc1ccc(Cl)cc1 (some centres undefined) | 3.09
51 | Cc1cc(NCc2nnc3n2CCC3)n2nc(C)c(C)c2n1 | 1.16
52 | CCN1CCC2(CC1)CC(NC(=O)c1ccnnc1)c1ccccc12 (centres undefined) | -6.9
53 | CCOCCCNc1ncc(-c2onc(C)c2C)c(-c2ccco2)n1 | 10.2
54 | Cn1c(=O)n(C)c2nc(Br)c(CC(=O)c3ccccc3)n2c1=O | 0.9
55 | Cc1nn(C)c(N2CCOCC2)c1CNCc1ccoc1C | -8.76
56 | Fc1ccccc1CN1CCC[C@@H](Cn2nnc(-c3cccs3)n2)C1 | 4.77
57 | CN1CCOC(C)(C(=O)N2CCN(C3CCCC3)CC2)C1 (centres undefined) | -25.8
58 | CN(Cc1ccc(F)cc1)C(=O)CN1CCOC(Cn2cccn2)C1 (centres undefined) | 2.2
59 | CC(N(C)Cc1nc2c(cnn2C)c(=O)[nH]1)C(C)(C)C (centres undefined) | -3.09
60 | O=C(C1CN(c2ncc(F)cn2)CC12CCOCC2)N1CCOCC1 (centres undefined) | 13.6
61 | CC(C)NC(=O)C1CCC2(CCN(Cc3cnn(C)c3)CC2)CO1 (centres undefined) | 9.67
62 | CCOc1ccc(Cl)c(C(=O)N2CCN(C(=O)OC)CC2)n1 | -6.33
63 | c1cncc(OCc2noc3c2CN(Cc2cccs2)CC3)c1 | 9.95
64 | COCCN1CC(C(=O)Nc2ccc3c(c2)CCC(=O)N3C)CC1=O (centres undefined) | 6.18
65 | CC1c2ncc(COCC3CCOCC3)n2CCN1S(C)(=O)=O (centres undefined) | 3.11
66 | O=C(c1ccno1)N1CCN2C(=O)N(Cc3ccc(F)cc3)C[C@H]2C1 | -5.96
67 | COCCn1ccnc1CN(Cc1ccccn1)CC(C)C | 4.96
68 | Cc1ccnc(CC(C)N(C)Cc2ccc3c(c2)CCO3)c1 (centres undefined) | 1.63
69 | OCC1CCCN1c1cc(N2CCc3ccccc3C2)ncn1 (centres undefined) | 2.53

Row | Compound | cytotoxicity at 10 µM [%]
70 | CCc1ccc(CN2C[C@@H](C)C3(CCN(CC(=O)N(C)C)C3=O)C2)o1 (some centres undefined) | 1.11
71 | COc1cc(NC2CCS(=O)(=O)CC2)ncn1 | -3.71
72 | Cc1cc(NC(=O)NC(C)CO)ccc1OCC(F)(F)F (centres undefined) | 5.2
73 | CCOc1ccccc1NC(=O)NCC(C)(O)CCSC (centres undefined) | -6.14
74 | CCC(CC)CS(=O)(=O)NC(=O)C1CCCC1 | -13.3
75 | Cc1ccc(-n2nnc(C(=O)NCC(F)(F)F)c2C2CC2)cc1 | -6.94
76 | CC(NCc1ccc(OCC(N)=O)cc1)c1ccc(Cl)c(Cl)c1 (centres undefined) | -5.25
77 | CN(Cc1cnn(C)c1)C(=O)Nc1cccnc1-n1cccn1 | -1.32
78 | Cc1noc(C(C)C)c1C(=O)NS(=O)(=O)c1ccc2c(c1)OCCCO2 | -9.06
79 | CN(C)C(=O)CN1C(=O)CCC12CCN(Cc1cccs1)CC2 | -2.6
80 | Cc1ccc(CN2CCC3(CC2)NC(=O)CC3c2ccncc2)cc1C (centres undefined) | 3.75
81 | CCn1nnc(NCc2ccc(-c3ccc(Br)cc3)o2)n1 | -10.1
82 | CC(=O)Nc1nc(C(=O)NCCOc2cccc(C)c2)cs1 | -0.794
83 | Cc1c2ncn(CC(=O)c3ccccc3)c(=O)c2nn1C | -8.58
84 | CC(=O)c1cc(Br)cc(F)c1OCC(=O)NC1CC1 | -6.16
85 | Cc1cnn(CC2CCN(CC(O)CN3CCC(C)CC3)CC2)c1 (centres undefined) | 5.11
86 | Cc1cccc(CN2CCCC3(CCN(CC4CCCO4)CC3)C2)n1 (centres undefined) | -121
87 | CCN1CCC(NC(=O)Cn2cc(C)c3ccccc32)CC1 | -1.74
88 | CCc1ncc(CN2CCC(CCc3ccccc3)CC2)cn1 | -175
89 | CS(=O)(=O)N1CCOCC2(CN(Cc3ccc(F)cc3)CCO2)C1 (centres undefined) | 1.42
90 | O=C(c1ccnnc1)N1CCc2onc(Cn3cccn3)c2C1 | 0.529
91 | Cc1cnn(CC2CCCCN2CCn2cncn2)c1 (centres undefined) | 6.26
92 | O=C(c1cnc(C2CC2)nc1)N1CCC(N2CCC(O)CC2)CC1 | 2.33

Row | Compound | cytotoxicity at 10 µM [%]
93 | COc1ncccc1NC(=O)N(Cc1ccc(C)o1)C1CC1 | -1.83
94 | CCOCC(O)CN1CCN(C(=O)c2cccc(CC#N)c2)CC1 (centres undefined) | -16.4
95 | O=C(C1CN(CC2CC2)CC12CCOCC2)N1CCOCC1 (centres undefined) | 6.07
96 | CS(=O)(=O)CCN1CCc2c(ncn2C2CC2)C1 | -6.06
97 | Cc1cccc(C(=O)N2CCCC2c2c(C)n[nH]c2C)c1 (centres undefined) | 8.58
98 | CC(C)(C)c1cc(=O)n2c(n1)SCC(C(=O)NCc1cccs1)C2 (centres undefined) | 12.9
99 | CC(Cn1cccn1)NCc1csc(COc2ccc(F)cc2)n1 (centres undefined) | 5.84
100 | CCOc1ccnc(N2CCN(C(=O)CCc3ccncc3)CC2)n1 | -0.662
101 | CN(C)CCNC(=O)[C@H]1C[C@H]2CN(c3ncccn3)C[C@H]2N1C | 9.52
102 | O=C(Cc1c(F)cccc1Cl)Nc1cccc(N2CCCC2)c1 | -117
103 | CS(=O)(=O)NC[C@]12COC[C@H]1CN(Cc1ccc3c(c1)OCO3)C2 | -106
104 | Cn1nccc1C(=O)N1CCC2(CC1)COC(COc1ccccn1)C2 (centres undefined) | -7.18
105 | CS(=O)(=O)NCC1CCN(Cc2cc3ccccc3[nH]c2=O)C1 (centres undefined) | -6.92
106 | CN1C(=O)C(C)(C)COc2cc(NS(=O)(=O)c3ccccc3)ccc21 | -7.89
107 | Cc1cnc(CN(C)C2CCCN(Cc3noc(C4CC4)n3)C2)cn1 (centres undefined) | -2.13
108 | CC(=O)NCC(=O)N1C[C@@H](C)[C@@]2(CCN(c3ccsc3)C2=O)C1 | -74.7
109 | CSc1cc2c(cc1NC(=O)NCCn1ccnc1)OCCO2 | -8.28
110 | CC(C)CC(=O)NCC1CCC(C(c2ccccn2)N(C)C)CC1 (centres undefined) | 12.2
111 | CC1CCc2nn(CCNC(=O)C3CCCC3)c(=O)cc2C1 (centres undefined) | 7.71
112 | O=C(Cc1ccccc1F)N1CCN(C(=O)c2cccc(F)c2)CC1 | 7.7
113 | CCS(=O)(=O)N1CCC2(CN(c3ccsc3)C(=O)CN2C)C1 (centres undefined) | 7.31
114 | COc1ccccc1C(=O)Nc1c(C)cnn1CC1CC1 | -3.47
